The values below come from ChEMBL document CHEMBL3244368, “[3-(1,4-Cyclohexadienyl)-L-alanine,8-lysine]vasopressin: synthesis and some pharmacological properties” (J Med Chem, 1979).

Positions of bridges follow the written chain, without caps; N, C: chain ends. Non-standard residues stand in square brackets, D forms with d. Residues, ends and D or L forms follow the SMILES beside them. 2Thi = N[C@@H](Cc1cccs1)C(=O)O

Data set [1] is filed under the species Rattus norvegicus. The experiment in a line: Vasopressor activity in phenoxybenzamine-treated rat. Type of data set: functional. The method in brief: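 Phenoxybenzamine-treated rats under urethane anesthesia. Potency referenced to the USP Posterior Pituitary Reference Standard.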
The nature of data set [2]: Oxytocic activity in isolated rat uterus strips in Mg2+-free van Dyke-Hastings solution.
For data set [3], the species on record is Gallus gallus. The experiment in a line: Vasodepressor activity in chicken. It is filed as functional.
Data set [4] has as its system Rattus norvegicus. Description: Antidiuretic activity in iv dosed water loaded rat. It is filed as functional, Urine. The method in brief: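 Water-loaded rats under ethanol anesthesia, peptide given intravenously. Potency referenced to the USP Posterior Pituitary Reference Standard.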
The nature of data set [5]: Stability of the compound in 0.2 M potassium phosphate buffer at pH 7.7 assessed as hydrolysis by measuring Ile/Phe + DiHPe level in presence of alpha-amylase preparation. Type of data set: ADME.
The nature of data set [6]: Stability of the compound in 0.2 M potassium phosphate buffer at pH 7.7 assessed as hydrolysis by measuring Gly level in presence of alpha-amylase preparation. Type of data set: ADME.
Data set [7] can be described thus: Stability of the compound in 0.2 M potassium phosphate buffer at pH 7.7 assessed as hydrolysis by measuring Leu/Lys level in presence of alpha-amylase preparation. It is filed as ADME.
A short description of data set [8]: Stability of the compound in 0.2 M potassium phosphate buffer at pH 7.7 assessed as hydrolysis by measuring Tyr level in presence of alpha-amylase preparation. Type of data set: ADME.

Consider `NCCCC[C@H](NC(=O)[C@@H]1CCCN1C(=O)[C@@H]1CSSC[C@H](N)C(=O)N[C@@H](Cc2ccc(O)cc2)C(=O)N[C@@H](CO)C(=O)N[C@@H](CCC(N)=O)C(=O)N[C@@H](CC(N)=O)C(=O)N1)C(=O)NCC(N)=O` (H-CYSQNCPKG-NH2; disulfide 1-6), for which the Activity in data set [1] is given as less than 0.01 U/mg; in data set [2], less than 0.01 U/mg; in data set [3], less than 0.01 U/mg; in data set [4] it was 0.08 U/mg.

As to `NCCCC[C@H](NC(=O)[C@@H]1CCCN1C(=O)[C@@H]1CSSC[C@H](N)C(=O)N[C@@H](Cc2ccc(O)cc2)C(=O)N[C@@H](Cc2cccs2)C(=O)N[C@@H](CCC(N)=O)C(=O)N[C@@H](CC(N)=O)C(=O)N1)C(=O)NCC(N)=O` (H-CY[2Thi]QNCPKG-NH2; disulfide 1-6), the Activity in data set [1] stood at 243 U/mg; in data set [2] it was 19 U/mg; in data set [3], 87 U/mg; in data set [4] it was 332 U/mg.

Take `CC[C@H](C)[C@@H]1NC(=O)[C@H](Cc2ccc(O)cc2)NC(=O)[C@@H](N)CSSC[C@@H](C(=O)N2CCC[C@H]2C(=O)N[C@@H](CCCCN)C(=O)NCC(N)=O)NC(=O)[C@H](CC(N)=O)NC(=O)[C@H](CCC(N)=O)NC1=O` (H-CYIQNCPKG-NH2; disulfide 1-6): the Activity in data set [1] stood at 130 U/mg; in data set [2], 78 U/mg; in data set [3], 190 U/mg; in data set [4], 24 U/mg.

Regarding `N=C(N)NCCC[C@H](NC(=O)[C@@H]1CCCN1C(=O)[C@@H]1CSSC[C@H](N)C(=O)N[C@@H](Cc2ccc(O)cc2)C(=O)N[C@@H](Cc2ccccc2)C(=O)N[C@@H](CCC(N)=O)C(=O)N[C@@H](CC(N)=O)C(=O)N1)C(=O)NCC(N)=O` [VASOPRESSIN], the Activity was found to be 380 U/mg in data set [1], 16 U/mg in data set [2], 57 U/mg in data set [3] and 429 U/mg in data set [4].

For the compound `CC[C@H](C)[C@@H]1NC(=O)[C@H](Cc2ccc(O)cc2)NC(=O)[C@@H](N)CSSC[C@@H](C(=O)N2CCC[C@H]2C(=O)N[C@@H](CCCNC(=N)N)C(=O)NCC(N)=O)NC(=O)[C@H](CC(N)=O)NC(=O)[C@H](CCC(N)=O)NC1=O` [ARGIPRESTOCIN] (H-CYIQNCPRG-NH2; disulfide 1-6), the Activity was 243 U/mg in data set [1], 114 U/mg in data set [2], 286 U/mg in data set [3] and 245 U/mg in data set [4].

Turning to `NCCCC[C@H](NC(=O)[C@@H]1CCCN1C(=O)[C@@H]1CSSC[C@H](N)C(=O)N[C@@H](Cc2ccc(O)cc2)C(=O)N[C@@H](Cc2ccccc2)C(=O)N[C@@H](CCC(N)=O)C(=O)N[C@@H](CC(N)=O)C(=O)N1)C(=O)NCC(N)=O` [LYPRESSIN], the Activity in data set [1] was 258 U/mg; in data set [2] it was 5 U/mg; in data set [3], 40 U/mg; in data set [4] it was 212 U/mg. Moreover, the Drug degradation in data set [5] stood at 113 mol%; in data set [6], 73 mol%; in data set [7] it was 101 mol%; in data set [8], 100 mol%.
